Results gathered from unrelated publications.
Protocols differ between the studies behind these lines.
Target: Ribosomal protein S6 kinase beta-1 (RPS6KB1, Homo sapiens, UniProt P23443)

| Structure (SMILES) | test | setting | remaining binding [%] |
| --- | --- | --- | --- |
| Cc1cnc(Nc2ccc(C(=O)N3CCC(N4CCCC4)CC3)cc2)nc1-c1cc2ccccc2s1 | binding, competition with immobilised ligand | 1 µM | 36 |
| C[C@H](NC(=O)c1cnc2n1[C@](C)(Cc1ccc(C#N)cc1)C(=O)N2c1cc(Cl)c(F)c(Cl)c1)C(=O)NC1(c2ccccn2)CC1 | cell-free assay, competition with immobilised ligand | 1 µM | 100 |
| COc1ncc2cc3ccccc3nc2c1C#N | cell-free assay, competition with immobilised ligand | 5 µM | 100 |
| O=C(Nc1c[nH]nc1C(=O)NC1CCNCC1)c1cc(F)cc(F)c1 | binding, competition with immobilised ligand | 1 µM | 99 |
| NS(=O)(=O)c1cc(NC(=O)Cc2ccccc2)ccc1Oc1cccc(Cl)c1 | cell-free assay, competition with immobilised ligand | 1 µM | 69 |
| Nc1ncc2c(n1)-c1c([nH]c3ccc(C#CC4CC4)cc13)CCCC2 | binding, competition with immobilised ligand | 1 µM | 72 |
| CC1CCCN1c1nccc(-c2cnn3ncccc23)n1 (stereo not drawn) | binding | 1 µM | 100 |
| O=C(NS(=O)(=O)c1ccc(NCC2CCOCC2)c([N+](=O)[O-])c1)c1ccc(N2CCN(Cc3ccc(C(F)(F)F)cc3-c3ccc(Cl)cc3)CC2)cc1Oc1cnc2[nH]ccc2c1 | cell-free assay, competition with immobilised ligand | 1 µM | 81 |
| C[C@@H]1CCN(c2nccc(-c3cnn4ncccc34)n2)C1 | binding | 1 µM | 87 |
| O=C(NCCCN1CCOCC1)c1ccc(Nc2ncc(Cl)c(-c3ccc(Cl)s3)n2)cc1 | binding, competition with immobilised ligand | 1 µM | 38 |
| O=C(O)c1cc(-c2ccc(C3CCNCC3)cc2)c2ccc(-c3ccc(C(F)(F)F)cc3)cc2c1 | cell-free assay, competition with immobilised ligand | 1 µM | 100 |
| O=C(NCCCN1CCOCC1)c1ccc(Nc2nccc(-c3cc4ccccc4s3)n2)cc1 | binding, competition with immobilised ligand | 1 µM | 92 |
| CN(C)c1nccc(-c2cnn3ncccc23)n1 | binding | 1 µM | 100 |
| CNC(=O)c1ccc(Nc2ncc(C(F)(F)F)c(NCc3nccnc3N(C)S(C)(=O)=O)n2)cc1 | cell-free assay, competition with immobilised ligand | 0.1 µM | 96 |
| N[C@H]1CCN(c2nccc(-c3cnn4ncccc34)n2)C1 | binding | 1 µM | 100 |
| C=CC(=O)N1CCC(C(=O)NCC(=O)N2CCN(c3nc(-c4cnc(N)nc4C(F)F)nc(N4CCOCC4)n3)CC2)CC1 | binding, competition with immobilised ligand | 1 µM | 56 |
| C[C@@H](c1ccc(-n2cnc3c(N)ncnc32)cc1)N1CCc2nn(C)c(Cc3ccccc3)c2C1=O | binding, competition with immobilised ligand | 0.1 µM | 67 |
| CN(c1nccc(-c2cnn3ncccc23)n1)C1CC1 | binding | 1 µM | 100 |
| CNC(=O)[C@@H]1CC[C@@H](n2c(-c3ccc4cnccc4c3)nc3ccc(C(=O)NCc4cccc(C(N)=O)c4)cc32)C1 | binding, competition with immobilised ligand | 1 µM | 87 |
| CCCOc1ccc([C@H]2[C@H](C(=O)O)[C@@H](c3ccc4c(c3)OCO4)CN2CC(=O)Nc2c(CC)cccc2CC)cc1 | cell-free assay, competition with immobilised ligand | 1 µM | 76 |
| Cc1cnn2ncc(-c3ccnc(N(C)C)n3)c2c1 | binding | 1 µM | 82 |
